Data on one compound can be found in ChEMBL document CHEMBL4411332, “Deciphering the Role of Intramolecular Networking in Cholic Acid-Peptide Conjugates on the Lipopolysaccharide Surface in Combating Gram-Negative Bacterial Infections” (J Med Chem, 2019).

In brackets after ≈: the same amount, converted by molar mass.

For one data set, the system named is Escherichia coli. Nature of the data set: Antibacterial activity against Escherichia coli by broth dilution assay. In kind it is functional. A digest of the protocol:
(§1)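 MIC99 by broth-dilution assay; antibacterial and culture details are in the Supporting Information.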
For orientation: Broth dilution looks for growth in wells or tubes with falling amounts of substance.

The next data set has as its system Klebsiella pneumoniae. The data set is described as follows: Antibacterial activity against Klebsiella pneumoniae by broth dilution assay. In kind it is functional. The gist of the method:
as §1

The next data set relates to Acinetobacter baumannii. Nature of the data set: Antibacterial activity against Acinetobacter baumannii by broth dilution assay. In kind it is functional. The gist of the method: as §1
Another data set deals with Erythrocyte. Nature of the data set: Hemolytic activity against human RBC incubated for 1 hr. In kind it is ADME, cell-based.
The test system of the next data set is A549. The data set is described as follows: Cytotoxicity against human A549 cells incubated for 48 hrs by MTT assay. In kind it is cell-based. The note with it: a549, 48 h.

In general, MIC99 refers to the lowest concentration that inhibits either 99% of growth or 99% of the strains tested, depending on the study. Regarding `CC[C@H](C)[C@H](N)C(=O)NCC(=O)O[C@@H]1CC[C@@]2(C)[C@@H](C1)C[C@@H](OC(=O)CNC(=O)[C@@H](N)[C@@H](C)CC)[C@@H]1[C@@H]2C[C@H](OC(=O)CNC(=O)[C@@H](N)[C@@H](C)CC)[C@]2(C)[C@@H]([C@H](C)CCC(=O)OCc3ccccc3)CC[C@@H]12`, the MIC99 was 8 µM (≈ 8.07 µg/mL) against Escherichia coli, 16 µM (≈ 16.1 µg/mL) in the data set on Klebsiella pneumoniae and 16 µM (≈ 16.1 µg/mL) with Acinetobacter baumannii. Moreover, the Activity result with Erythrocyte and with A549 was “Toxic” throughout.
